# What was measured:
# [1] = Octanol-water partition coefficient, log P of the compound; format: physicochemical
# [2] = biological target: T1, GABA-A receptor; GABA-A site (alpha1/beta2 interface) (Homo sapiens) (UniProt P14867+P47870); assay: Modulation of GABA Aalpha1beta2 receptor expressed in Xenopus laevis oocytes assessed as potentiation of GABA-induced chloride current at holding potential -70 mV at 30 uM by two-microelectrode voltage clamp technique relative to GABA; format: cell-based; conditions: Oocyte
# Method in brief: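 Single-concentration screen at 30 μM on α1β2 receptors (cRNA 1:1) in Xenopus oocytes. Enhancement was (I(GABA+compound)/IGABA)−1. DMSO was matched in control and test solutions, maximum 0.3% in the bath.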
# [3] = biological target: T2, GABA-A receptor; GABA-A site (alpha1/beta2 interface) (Homo sapiens, UniProt P14867+P47870); assay: Modulation of GABA Aalpha1beta2 receptor expressed in Xenopus laevis oocytes assessed as potentiation of GABA-induced chloride current at holding potential -70 mV by two-microelectrode voltage clamp technique; format: cell-based, Oocyte
# T2 sequence (P14867 whole entry): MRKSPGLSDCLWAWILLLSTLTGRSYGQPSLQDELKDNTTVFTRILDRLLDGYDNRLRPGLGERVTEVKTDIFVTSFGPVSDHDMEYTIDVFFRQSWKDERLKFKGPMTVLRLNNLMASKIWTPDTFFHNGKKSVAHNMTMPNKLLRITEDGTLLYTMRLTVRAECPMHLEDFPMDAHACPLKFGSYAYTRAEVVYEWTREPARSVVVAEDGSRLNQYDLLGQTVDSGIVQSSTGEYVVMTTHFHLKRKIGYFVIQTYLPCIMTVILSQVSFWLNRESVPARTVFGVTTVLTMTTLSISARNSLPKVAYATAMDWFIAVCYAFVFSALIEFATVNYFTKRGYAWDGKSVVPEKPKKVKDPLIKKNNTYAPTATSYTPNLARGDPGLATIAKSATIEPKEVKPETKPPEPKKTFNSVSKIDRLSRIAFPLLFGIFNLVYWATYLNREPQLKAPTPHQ
# T2 sequence (P47870 whole entry): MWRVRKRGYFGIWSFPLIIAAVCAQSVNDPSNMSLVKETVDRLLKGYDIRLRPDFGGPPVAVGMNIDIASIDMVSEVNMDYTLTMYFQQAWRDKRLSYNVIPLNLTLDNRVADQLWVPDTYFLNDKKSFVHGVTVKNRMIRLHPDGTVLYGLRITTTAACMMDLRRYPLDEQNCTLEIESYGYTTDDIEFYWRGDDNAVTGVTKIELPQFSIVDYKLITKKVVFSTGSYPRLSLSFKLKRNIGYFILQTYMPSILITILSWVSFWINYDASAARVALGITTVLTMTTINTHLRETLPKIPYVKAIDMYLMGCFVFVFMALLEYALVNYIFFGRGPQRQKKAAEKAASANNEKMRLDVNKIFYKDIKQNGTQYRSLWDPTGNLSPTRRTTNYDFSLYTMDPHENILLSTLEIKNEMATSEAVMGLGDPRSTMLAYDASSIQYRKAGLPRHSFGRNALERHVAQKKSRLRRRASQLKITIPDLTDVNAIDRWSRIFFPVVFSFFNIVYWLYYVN
# Method in brief: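 Stage V–VI Xenopus oocytes, defolliculated with 2 mg/mL collagenase, injected with α(1, 2, 3 or 5) and β2 cRNAs mixed 1:1, then kept at 18 °C in ND96 (pH 7.4). Enhancement = I(GABA+compound)/IGABA − 1. Curves were Hill-fitted for EC50. Bath DMSO was at most 0.3%, matched in controls.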
# [4] = biological target: T1, GABA-A receptor; GABA-A site (alpha1/beta2 interface) (Homo sapiens); assay: Modulation of GABA Aalpha1beta2 receptor expressed in Xenopus laevis oocytes assessed as potentiation of GABA-induced chloride current at holding potential -70 mV by two-microelectrode voltage clamp technique relative to GABA; format: cell-based; conditions: Oocyte
# Method in brief: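 Oocytes were injected with α1, α2, α3 or α5 plus β2 cRNA at a 1:1 ratio and stored at 18 °C in ND96, pH 7.4. Enhancement was (I(GABA+compound)/IGABA)−1, and concentration-response data were Hill-fitted for EC50 and nH. Matched DMSO was ≤0.3%.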
SMILES,logP ([1]; read-out: logP),Activity [2],EC50 [3],Smax [4],logP [1]
C=CCc1ccc(OCC)c(-c2ccc(OCC)c(CC=C)c2)c1,6.37,14%,–,–,–
C=CCc1ccc(O)c(-c2cc(CC=C)ccc2O)c1 [MAGNOLOL],5.16,357%,36.8 µM,963%,–
C=CCc1ccc(OCCCCC)c(-c2ccc(OCCCCC)c(CC=C)c2)c1,–,1%,–,–,9.37
COc1ccc(-c2cc(CCO)ccc2O)cc1CCO,2.72,15%,105 µM,177%,–
C=CCc1cc(-c2ccc(O)c(CC=C)c2)ccc1O,5.16,73%,23.7 µM,110%,–
CCCc1ccc(O)c(-c2ccc(OC)c(CCC)c2)c1,6.01,1060%,12.7 µM,1440%,–
C=CCc1ccc(O)c(-c2ccc(OCCCCC)c(CC=C)c2)c1,7.27,28%,–,–,–
C=CCc1ccc(O)c(-c2ccc(OC)c(CC=C)c2)c1 [METHYLHONOKIOL],5.43,822%,27.2 µM,1530%,–
C=CCc1ccc(OCCC)c(-c2ccc(O)c(CC=C)c2)c1,6.38,93%,14.8 µM,145%,–
C=CCc1cc(-c2ccc(OC)c(CC=C)c2)c(O)c(N(C)C)c1,5.38,215%,18.5 µM,326%,–
C=CCc1ccc(OCC)c(-c2ccc(O)c(CC=C)c2)c1,5.77,1080%,14.3 µM,1400%,–
C=CCc1ccc(OC)c(-c2ccc(OC)c(CC=C)c2)c1,5.69,110%,42.1 µM,368%,–
CCCCC=CCc1ccc(O)c(-c2ccc(OC)c(CC=CCCCC)c2)c1 (mixture of isomers),8.36,-2%,2 µM,–,–
C=CCc1ccc(OCCCCC)c(-c2ccc(O)c(CC=C)c2)c1,7.27,13%,–,–,–
C=CCc1ccc(O)c(-c2ccc(OC)c(CC(C)Br)c2)c1 (stereo unspecified),5.99,589%,16.9 µM,952%,–
C=CCc1cc(-c2ccc(OC)c(CC=C)c2)c(O)c(N(CC)CC)c1,6.06,7%,–,–,–
C=CCc1cccc(-c2cccc(CC=C)c2O)c1O,5.09,53%,35.2 µM,148%,–
C=CCc1ccc(O)c(-c2ccc(OC)c(/C=C\C)c2)c1,5.45,605%,19.7 µM,1000%,–
C=CCc1cc(NC)c(O)c(-c2ccc(OC)c(CC=C)c2)c1,5.11,1840%,9.3 µM,2030%,–
C=CCc1cc(N)c(O)c(-c2ccc(OC)c(CC=C)c2)c1,4.79,2180%,12.4 µM,2710%,–
C=CCc1cc(-c2ccc(OC)c(CC=C)c2)c(O)c([N+](=O)[O-])c1,5.4,120%,25 µM,227%,–
C=CCc1ccc(OC2CC2)c(-c2ccc(OCCC)c(CC=C)c2)c1,6.38,339%,22 µM,608%,–
C=CCc1ccc(O)c(-c2ccc(OCC)c(CC=C)c2)c1,5.77,345%,59.9 µM,865%,–
COc1ccc(-c2cc(CC(C)O)ccc2O)cc1CC(C)O (stereo unspecified),3.64,68%,34.2 µM,161%,–
C=CCc1ccc(OCCC)c(-c2ccc(OCCC)c(CC=C)c2)c1,7.6,22%,–,–,–
C=CCc1ccc(O)c(-c2cc(CC=C)ccc2OC)c1,5.43,687%,54.3 µM,2800%,–
COc1ccc(-c2cc(CC(O)CO)ccc2O)cc1CC(O)CO (stereo unspecified),1.57,4%,–,–,–
C=CCc1cc(NCC)c(O)c(-c2ccc(OC)c(CC=C)c2)c1,5.45,2140%,7.7 µM,2290%,–
C=CCc1cc(-c2cc(CC(C)Br)ccc2O)ccc1OC (stereo unspecified),5.99,1230%,8.4 µM,1340%,–
